Source: ChEMBL document CHEMBL4390675, “Dopamine D4 Receptor-Selective Compounds Reveal Structure-Activity Relationships that Engender Agonist Efficacy” (J Med Chem, 2019)

biological target: T1, D(2) dopamine receptor (Homo sapiens, UniProt P14416); assay: Agonist activity at human D2L receptor expressed in CHOK1 cells assessed as inhibition of forskolin-induced cAMP accumulation measured after 30 mins by Eu-cAMP tracer based TR-FRET assay; assay type: cell-based; conditions: not given
In short: (§1)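 LANCE Ultra TR-FRET cAMP assay in CHO-K1 cells stably expressing human D2R long isoform or D4R. Cells were plated in HBSS/5 mM HEPES/0.2 μM metabisulfite, then immediately given compound plus forskolin (10 μM final) for 30 min at room temperature. Eu-cAMP tracer and ULight-anti-cAMP were added for 2 h in the dark. Values are % of maximal dopamine signal, nonlinear regression of triplicate runs, n = 3–4.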

T1 sequence (P14416 whole entry, canonical isoform): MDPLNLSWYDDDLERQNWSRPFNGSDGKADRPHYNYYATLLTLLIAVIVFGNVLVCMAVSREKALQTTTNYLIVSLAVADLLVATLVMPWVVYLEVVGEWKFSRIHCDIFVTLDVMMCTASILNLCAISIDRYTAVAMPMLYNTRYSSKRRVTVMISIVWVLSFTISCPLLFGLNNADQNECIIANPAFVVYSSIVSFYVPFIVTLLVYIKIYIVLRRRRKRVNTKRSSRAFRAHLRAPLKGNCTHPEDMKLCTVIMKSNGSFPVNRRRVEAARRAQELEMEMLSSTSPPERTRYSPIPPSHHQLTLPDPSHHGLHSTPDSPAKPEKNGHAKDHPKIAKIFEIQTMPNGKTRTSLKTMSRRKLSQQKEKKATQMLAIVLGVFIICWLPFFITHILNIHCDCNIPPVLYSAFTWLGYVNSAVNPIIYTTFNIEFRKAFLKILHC

SMILES	EC50
Cc1cccc(NC(=O)CN2CCN(c3cccc4ccccc34)CC2)c1	Not Active
CCc1cccc(NC(=O)CN2CCC(c3ccccn3)CC2)c1	Not Active
Cc1cccc(NC(=O)CN2CCN(c3ccc(Cl)cn3)CC2)c1	Not Active

biological target: T1, D(2) dopamine receptor; assay: Antagonist activity at human D2L receptor expressed in CHOK1 cells assessed as suppression of dopamine-induced inhibition of forskolin-stimulated cAMP accumulation measured after 30 mins by Eu-cAMP tracer based TR-FRET assay relative to dopamine; assay type: cell-based; conditions: 0.5 h

SMILES	inhibition (INH)
Cc1cccc(NC(=O)CN2CCN(c3cccc4ccccc34)CC2)c1	100%
CCc1cccc(NC(=O)CN2CCC(c3ccccn3)CC2)c1	96.6%
Cc1cccc(NC(=O)CN2CCN(c3ccc(Cl)cn3)CC2)c1	98.3%

biological target: T2, D(4) dopamine receptor (Homo sapiens, UniProt P21917); assay: Antagonist activity at human D4 receptor expressed in CHOK1 cells assessed as suppression of dopamine-induced inhibition of forskolin-stimulated cAMP accumulation measured after 30 mins by Eu-cAMP tracer based TR-FRET assay; assay type: functional, cell-based; conditions: not given
T2 sequence (P21917 whole entry): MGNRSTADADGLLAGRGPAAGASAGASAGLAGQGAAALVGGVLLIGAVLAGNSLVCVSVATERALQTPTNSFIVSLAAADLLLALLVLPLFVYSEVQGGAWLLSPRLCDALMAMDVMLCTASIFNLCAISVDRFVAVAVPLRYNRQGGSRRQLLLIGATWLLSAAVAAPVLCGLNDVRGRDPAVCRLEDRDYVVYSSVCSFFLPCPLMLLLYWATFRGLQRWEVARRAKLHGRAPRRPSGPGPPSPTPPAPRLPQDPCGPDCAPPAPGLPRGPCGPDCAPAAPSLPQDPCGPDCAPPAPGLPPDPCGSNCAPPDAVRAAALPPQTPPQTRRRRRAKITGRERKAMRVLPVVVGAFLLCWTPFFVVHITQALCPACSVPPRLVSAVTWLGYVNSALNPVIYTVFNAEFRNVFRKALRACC

SMILES	IC50
Cc1cccc(NC(=O)CN2CCN(c3cccc4ccccc34)CC2)c1	2520 nM
CCc1cccc(NC(=O)CN2CCC(c3ccccn3)CC2)c1	1910 nM
Cc1cccc(NC(=O)CN2CCN(c3ccc(Cl)cn3)CC2)c1	4700 nM

biological target: T3, D(4) dopamine receptor (Homo sapiens) (UniProt P21917); assay: Agonist activity at human D4 receptor expressed in CHOK1 cells assessed as inhibition of forskolin-induced cAMP accumulation measured after 30 mins by Eu-cAMP tracer based TR-FRET assay relative to dopamine; assay type: functional, cell-based; conditions: not given; in short: as §1
T3 sequence (whole entry): T2 sequence (P21917 whole entry)

SMILES	Emax
Cc1cccc(NC(=O)CN2CCN(c3cccc4ccccc34)CC2)c1	27.8%

biological target: T2, D(4) dopamine receptor; assay: Agonist activity at human D4 receptor expressed in CHOK1 cells assessed as inhibition of forskolin-induced cAMP accumulation measured after 30 mins by Eu-cAMP tracer based TR-FRET assay; assay type: functional, cell-based; conditions: not given; in short: as §1

SMILES	EC50
Cc1cccc(NC(=O)CN2CCN(c3ccc(Cl)cn3)CC2)c1	Not Active

same assay, conditions: read-out: EC50

SMILES	EC50
Cc1cccc(NC(=O)CN2CCN(c3cccc4ccccc34)CC2)c1	108 nM
CCc1cccc(NC(=O)CN2CCC(c3ccccn3)CC2)c1	539 nM

biological target: T4, D(3) dopamine receptor (Homo sapiens, UniProt P35462); assay: Displacement of [3H]N-methylspiperone from human D3 receptor expressed in HEK293 cell membranes measured after 60 mins by scintillation counting method; conditions: not given
In short: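 HEK293 cells stably expressing human D3R; membranes in EBSS buffer pH 7.4, stored at −80 °C. 20 μg protein/well with 0.4 nM [3H]N-methylspiperone (final), half-log dilutions in 30% DMSO, in triplicate. 60 min at room temperature, then GF/B filtration. Nonspecific binding with 10 μM (+)-butaclamol.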

T4 sequence (P35462 whole entry): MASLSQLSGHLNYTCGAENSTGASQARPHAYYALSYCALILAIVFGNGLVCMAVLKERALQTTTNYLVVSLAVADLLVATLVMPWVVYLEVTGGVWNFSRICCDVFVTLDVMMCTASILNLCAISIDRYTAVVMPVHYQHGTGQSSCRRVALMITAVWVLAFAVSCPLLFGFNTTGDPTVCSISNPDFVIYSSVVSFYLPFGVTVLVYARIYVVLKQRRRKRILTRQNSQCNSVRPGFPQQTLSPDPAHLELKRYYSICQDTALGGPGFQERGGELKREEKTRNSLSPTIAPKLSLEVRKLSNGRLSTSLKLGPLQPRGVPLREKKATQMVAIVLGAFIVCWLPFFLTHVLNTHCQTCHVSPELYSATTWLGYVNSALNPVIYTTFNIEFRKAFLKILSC

SMILES	Ki
Cc1cccc(NC(=O)CN2CCN(c3cccc4ccccc34)CC2)c1	11500 nM
CCc1cccc(NC(=O)CN2CCC(c3ccccn3)CC2)c1	496 nM
Cc1cccc(NC(=O)CN2CCN(c3ccc(Cl)cn3)CC2)c1	> 50000 nM

biological target: T2, D(4) dopamine receptor; assay: Displacement of [3H]N-methylspiperone from human D4.4 receptor expressed in HEK293 cell membranes measured after 60 mins by scintillation counting method; conditions: not given
In short: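 Frozen HEK293 membranes stably expressing human D4.4R (30 μg/well) in EBSS-bicarbonate buffer, pH 7.4, were incubated with 0.4 nM [3H]N-methylspiperone and half-log compound dilutions (30% DMSO vehicle) for 60 min at room temperature. Nonspecific binding was defined by 10 μM (+)-butaclamol. Samples were filtered on GF/B filters and counted by scintillation.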

SMILES	Ki
Cc1cccc(NC(=O)CN2CCN(c3cccc4ccccc34)CC2)c1	28.4 nM
CCc1cccc(NC(=O)CN2CCC(c3ccccn3)CC2)c1	82.3 nM
Cc1cccc(NC(=O)CN2CCN(c3ccc(Cl)cn3)CC2)c1	95 nM

biological target: T2, D(4) dopamine receptor; assay: Displacement of [3H](R)-(+)-7-OH-DPAT from human D4.4 receptor expressed in HEK293 cell membranes measured after 90 mins by scintillation counting method; conditions: not given
In short: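 HEK293 cells stably expressing human D4.4R; membranes used fresh in 50 mM Tris, 10 mM MgCl2, 1 mM EDTA, pH 7.4. 60 μg protein/well with 3 nM [3H]-(R)-(+)-7-OH-DPAT (final), half-log dilutions in 30% DMSO, in triplicate. 90 min at room temperature, then GF/B filtration. Nonspecific binding with 10 μM (+)-butaclamol.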

SMILES	Ki
Cc1cccc(NC(=O)CN2CCN(c3cccc4ccccc34)CC2)c1	1.65 nM
Cc1cccc(NC(=O)CN2CCN(c3ccc(Cl)cn3)CC2)c1	12.5 nM

biological target: T4, D(3) dopamine receptor; assay: Antagonist activity at human D3 receptor expressed in CHOK1 cells assessed as inhibition of dopamine-induced beta-arrestin recruitment measured after 90 mins by luminescence assay; assay type: cell-based; conditions: not given
In short: (§2)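 Antagonist-mode PathHunter β-arrestin assay in CHO-K1 cells stably expressing human D2R long isoform or D3R, seeded overnight. Compound dilutions in PBS with 0.2 μM metabisulfite were co-incubated with an EC80 dopamine concentration for 90 min at 37 °C. Detection reagent was added for 45–60 min at room temperature, then luminescence was read. Values are % of dopamine EC80 response, from nonlinear regression of triplicate runs, n = 3–4.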

SMILES	IC50
Cc1cccc(NC(=O)CN2CCN(c3cccc4ccccc34)CC2)c1	Not Active
CCc1cccc(NC(=O)CN2CCC(c3ccccn3)CC2)c1	Not Active
Cc1cccc(NC(=O)CN2CCN(c3ccc(Cl)cn3)CC2)c1	Not Active

biological target: T4, D(3) dopamine receptor; assay: Displacement of [3H](R)-(+)-7-OH-DPAT from human D3 receptor expressed in HEK293 cell membranes measured after 90 mins by scintillation counting method; conditions: not given
In short: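 Fresh HEK293 hD3R membranes (40 μg/well) in 50 mM Tris, 10 mM MgCl2, 1 mM EDTA, pH 7.4 were incubated with 0.5 nM [3H]-(R)-(+)-7-OH-DPAT and half-log compound dilutions in 30% DMSO for 90 min at room temperature. Nonspecific binding was defined with 10 μM (+)-butaclamol. Samples were filtered on PEI-soaked GF/B filters and counted by scintillation.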

SMILES	Ki
Cc1cccc(NC(=O)CN2CCN(c3cccc4ccccc34)CC2)c1	1250 nM
Cc1cccc(NC(=O)CN2CCN(c3ccc(Cl)cn3)CC2)c1	> 10000 nM

biological target: T2, D(4) dopamine receptor; assay: Agonist activity at human D4 receptor expressed in CHOK1 cells assessed as induction of beta-arrestin recruitment measured after 90 mins by luminescence assay; assay type: cell-based; conditions: not given
In short: (§3)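 PathHunter enzyme-complementation assay in CHO-K1 cells stably expressing human D2R long isoform, D3R or D4R, seeded overnight in Ham's F12/10% FBS. Compounds were diluted in PBS with 0.2 μM sodium metabisulfite and applied at multiple concentrations for 90 min at 37 °C. Detection reagent was added for 45–60 min at room temperature, then luminescence was read. Values are % of maximal dopamine response, from nonlinear regression of triplicate runs, mean ± SEM, n = 3–4.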

SMILES	EC50
CCc1cccc(NC(=O)CN2CCC(c3ccccn3)CC2)c1	Not Active
Cc1cccc(NC(=O)CN2CCN(c3ccc(Cl)cn3)CC2)c1	Not Active

same assay, conditions: read-out: EC50

SMILES	EC50
Cc1cccc(NC(=O)CN2CCN(c3cccc4ccccc34)CC2)c1	9210 nM

biological target: T1, D(2) dopamine receptor; assay: Antagonist activity at human D2L receptor expressed in CHOK1 cells assessed as inhibition of dopamine-induced beta-arrestin recruitment measured after 90 mins by luminescence assay relative to control; assay type: cell-based; conditions: not given; in short: as §2

SMILES	INH
Cc1cccc(NC(=O)CN2CCN(c3cccc4ccccc34)CC2)c1	100%
CCc1cccc(NC(=O)CN2CCC(c3ccccn3)CC2)c1	100%
Cc1cccc(NC(=O)CN2CCN(c3ccc(Cl)cn3)CC2)c1	100%

biological target: T3, D(4) dopamine receptor (Homo sapiens); assay: Antagonist activity at human D4 receptor expressed in CHOK1 cells assessed as inhibition of dopamine-induced beta-arrestin recruitment measured after 90 mins by luminescence assay relative to control; assay type: cell-based; design: concentration or dose not given beside the values; conditions: not given

SMILES	inhibition
Cc1cccc(NC(=O)CN2CCN(c3cccc4ccccc34)CC2)c1	96.7%

biological target: T3, D(4) dopamine receptor (Homo sapiens); assay: Antagonist activity at human D4 receptor expressed in CHOK1 cells assessed as suppression of dopamine-induced inhibition of forskolin-stimulated cAMP accumulation measured after 30 mins by Eu-cAMP tracer based TR-FRET assay relative to dopamine; assay type: functional, cell-based; design: concentration or dose not given beside the values; conditions: not given

SMILES	inhibition
Cc1cccc(NC(=O)CN2CCN(c3cccc4ccccc34)CC2)c1	73.8%

biological target: T3, D(4) dopamine receptor (Homo sapiens); assay: Agonist activity at human D4 receptor expressed in CHOK1 cells assessed as induction of beta-arrestin recruitment measured after 90 mins by luminescence assay relative to control; assay type: cell-based; conditions: not given; in short: as §3

SMILES	Emax
Cc1cccc(NC(=O)CN2CCN(c3cccc4ccccc34)CC2)c1	16.4%

biological target: T1, D(2) dopamine receptor; assay: Agonist activity at human D2L receptor expressed in CHOK1 cells assessed as induction of beta-arrestin recruitment measured after 90 mins by luminescence assay; assay type: cell-based; conditions: not given; in short: as §3

SMILES	EC50
Cc1cccc(NC(=O)CN2CCN(c3cccc4ccccc34)CC2)c1	Not Active
CCc1cccc(NC(=O)CN2CCC(c3ccccn3)CC2)c1	Not Active
Cc1cccc(NC(=O)CN2CCN(c3ccc(Cl)cn3)CC2)c1	Not Active

biological target: T2, D(4) dopamine receptor; assay: Antagonist activity at human D4 receptor expressed in CHOK1 cells assessed as inhibition of dopamine-induced beta-arrestin recruitment measured after 90 mins by luminescence assay; assay type: cell-based; conditions: read-out: IC50

SMILES	IC50
Cc1cccc(NC(=O)CN2CCN(c3cccc4ccccc34)CC2)c1	4250 nM
CCc1cccc(NC(=O)CN2CCC(c3ccccn3)CC2)c1	2620 nM
Cc1cccc(NC(=O)CN2CCN(c3ccc(Cl)cn3)CC2)c1	7780 nM

biological target: T4, D(3) dopamine receptor; assay: Agonist activity at human D3 receptor expressed in CHOK1 cells assessed as induction of beta-arrestin recruitment measured after 90 mins by luminescence assay; assay type: cell-based; conditions: not given; in short: as §3

SMILES	EC50
Cc1cccc(NC(=O)CN2CCN(c3cccc4ccccc34)CC2)c1	Not Active
CCc1cccc(NC(=O)CN2CCC(c3ccccn3)CC2)c1	Not Active
Cc1cccc(NC(=O)CN2CCN(c3ccc(Cl)cn3)CC2)c1	Not Active
